Compounds with a hit are over-represented: about 1.5% of the library has one in this group of screens.
PGC1a acetyl inh – inhibitors of PGC1a acetylation signal, primary screen, cell-based, U2OS, AlphaScreen, inhibitor mode; inhibition, % at 15.6 µM; 350,000 tested, 0.17% active; AID 651687, 2012; AlphaScreen anti-acetyl-lysine; with virally co-expressed GCN5 acetyltransferase;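 active = every replicate shows inhibition of at least 40%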;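 note: 0% = neutral control wells and 100% = positive control wells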
Cneo AK release – Cryptococcus neoformans cell lysis inducers, primary screen, AK release luminescence, single concentration. C. neoformans lysis, adenylate kinase release luminescence, 4 h; normalised: neutral wells 0, clomiphene wells 100. lysis activity, % at 15 µM. 360,000 tested, 0.2% active. AID 651654, 2012;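 active = mean lysis activity across replicates of at least 80%, whatever share of replicates individually reach that level; inactive = mean lysis activity below 80%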
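Signal: Adenylate kinase release luminescence | Assay system: Log-phase Cryptococcus neoformans yeast cells | Input: Cells at 5 × 10^6 per mL | Buffer or medium: Fresh YPD growth medium | Compound: Single dose | Schedule: Static 4 h at 37 °C with compound, 1 h detection | Controls: Clomiphene | Read-out: Luminescence rise reflecting yeast cell lysis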
MITF TRPM1 HTS – activators of MITF-driven TRPM1 promoter reporter, primary screen, cell-based, SK-MEL-5, luciferase, single point; SK-MEL-5 TRPM1-promoter luciferase, 24 h; % of positive control, neutral wells = 0; 300,000 tested, 0.75% active; activation, % at 12.5 µM;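 active = mean activation of at least 80% with every replicate also reaching 80%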;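 note: 0% = neutral control wells and 100% = parthenolide positive control wells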
Wnt act – Wnt/beta-catenin pathway activators, primary screen, cell-based, plate reader, single point; Wnt/beta-catenin reporter cell assay, activator; 300,000 tested, 1.2% active; AID 743398, 2014; activation, % at 9.35 µM; in the data active = activation above about 30%, passing the limit was not always enough;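 note: 0% = neutral control wells and 100% = positive control wells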
An asterisk follows results filed as active; u = inconclusive; x = no result shown.

SMILES	PGC1a acetyl inh	Cneo AK release	MITF TRPM1 HTS	Wnt act
C[C@@H]1CN([C@@H](C)CO)C(=O)Cc2cc(NC(=O)Nc3ccc(C(F)(F)F)cc3)ccc2O[C@@H]1CN(C)C(=O)NC1CCCCC1	-7	-1	x	x
Nn1c(SCc2c(F)cccc2F)nnc1-c1ccccn1	4	-4	x	43*
C[C@@H]1CCCCO[C@@H](CN(C)S(=O)(=O)c2ccc(F)cc2)[C@@H](C)CN([C@@H](C)CO)C(=O)c2cc(NS(=O)(=O)c3ccc(F)cc3)ccc2O1	-4	104*	x	x
Cc1c(C(=O)NCc2ccccn2)oc2ccccc12	2	-5	44	x
Cc1csc(NC(=O)CSCC(=O)Nc2ccccc2)n1	1	1	8	1
COc1ccccc1NC(=S)Nc1ccccn1	5	30	3	x
Cc1ccccc1OCc1nc(-c2ccc(NC(=O)c3ccco3)cc2)no1	6	3	103*	-1
C[C@@H]1CCCCO[C@H](CN(C)C(=O)CCC(F)(F)F)[C@@H](C)CN([C@H](C)CO)C(=O)c2cc(NC(=O)Nc3ccc4c(c3)OCO4)ccc2O1	7	3	x	x
C(#Cc1ccc2c(c1)COc1c3ccccc3nn1-2)c1ccccc1	5	-1	100*	32*
COc1cccc(/C=C2\N=C3CCCCCN3C2=O)c1	-3	-2	-1	36*
O=C(O)c1ccc(-c2noc(-c3ccc(F)cc3)n2)cc1	x	-4	4	4
COC(=O)N/N=C\c1ccccc1OC/C=C/c1ccccc1	1	-4	98*	2
COc1ccc(-n2nc(C#N)c(Cl)cc2=O)cc1	90*	x	-100	-1
N/C(=N\OC(=O)Cc1ccccc1[N+](=O)[O-])c1cccc(Br)c1	3	x	-4	37*
O=C(O)c1ccc(-c2noc(-c3ccccc3C(F)(F)F)n2)cc1	x	2	40	u
CC(C)c1nnc(NC(=O)c2cccc(NC(=O)C(F)(F)F)c2)s1	x	x	50	35*
Nc1c(-c2ccccc2)cnc2cc(-c3ccccc3)nn12	x	x	58	56*
CN(C)c1ccc(/C=C(\C#N)c2ccccn2)cc1	-4	-10	-69	x
O=C1/C(=C/c2cccs2)CCC/C1=C\c1cccs1	x	-10	77	36*
O=C(Nc1ccc(Cl)cc1)Nc1ccc2c(c1)OCO2	-2	-21	63	38*
O=C(N/N=C/c1ccc(Cl)cc1Cl)c1n[nH]c2c1CCCC2	x	x	65	x
Nc1c(-c2ccc(Cl)cc2)cnn1-c1cc(C(F)(F)F)cc(C(F)(F)F)c1	x	-1	1	0
O=C(NCc1ccc(Cl)cc1)c1cnn2ccccc12	3	1	96*	9
COc1cc(Cl)c(C)cc1NC(=O)COc1ccc(C)nc1[N+](=O)[O-]	1	0	99*	18
CCc1ccc(NC(=S)Nc2cccc3cnccc23)cc1	9	7	7	34*
SMILES	PGC1a acetyl inh	Cneo AK release	MITF TRPM1 HTS	Wnt act
NCCCn1c(C(=O)c2cc(Cl)c(N)c(Cl)c2)c2ccc([N+](=O)[O-])cc2[n+]1[O-]	54*	2	-52	3
O=C(N/N=C\c1ccccn1)c1ccccc1O	6	x	10	36*
CC(=O)c1cccc(N/C=C\C(=O)c2ccc(C)cc2)c1	11	-7	70	x
Cc1ccc(S(=O)(=O)Nc2ccc3c(c2)C(=O)N([C@H](C)CO)C[C@H](C)[C@H](CN(C)C(=O)c2ccccc2)OCCCC[C@H](C)O3)cc1	5	-1	x	x
CO[C@H]1CN(C)C(=O)c2ccc(NC(=O)NC(C)C)cc2OC[C@@H](C)NC[C@H]1C	x	82*	x	x
COc1cc(CO)cc(I)c1O[C@H]1C=C(C(=O)NCCO)C[C@@H](N(CC2CCCCC2)C(=O)c2cc3ccccc3oc2=O)[C@@H]1O	12	92*	x	x
COc1cccc(S(=O)(=O)Nc2ccc3c(c2)[C@H]2C[C@H](CC(=O)N(C)C)O[C@@H](CO)[C@H]2O3)c1	-5	99*	x	x
COC(=O)C1CCCCN1C(=O)c1ccc2oc(C(C)C)nc2c1 (configuration not stated)	x	-3	12	6
CCn1c(=O)c(C(=O)NCc2ccccc2)c(O)c2ccccc21	13	4	2	0
CN(Cc1ccccc1)S(=O)(=O)c1ccc(Cl)c(C(=O)NCCCN2CCCC2=O)c1	-9	8	-31	-2
COCC(=O)N1CC2(C1)CN(Cc1cc(F)ccc1F)[C@@H](CO)c1c2c2ccc(OC)cc2n1C	0	x	x	x
O=C(O)c1ccc(COc2ccc3ccccc3c2)o1	9	0	40	51*
COc1cc(O)cc2occ(-c3ccc(O)cc3)c(=O)c12	-17	-5	18	-1
CC(=O)Nc1nc(COc2ccc3ccccc3c2)cs1	-17	-1	65	55*
Cc1ccc(S(=O)(=O)Nc2ccc3c(c2)C(=O)N([C@@H](C)CO)C[C@@H](C)[C@@H](CN(C)S(=O)(=O)c2ccc(Cl)cc2)OCCCC[C@H](C)O3)cc1	-3	101*	x	x
COc1cccc2sc3ccc(C#CC4(O)CCCCC4)cc3c(=O)c12	-3	-9	107*	20
O=C(Cc1ccncc1)NCC[C@@H]1CC[C@@H](NC(=O)C2CCCC2)[C@H](CO)O1	-1	2	x	x
N#C/C(=C\c1ccc(OC(=O)c2cccs2)cc1)c1nc2ccccc2[nH]1	x	x	58	35*
COc1ccc(CN(C)C[C@@H]2OCCCC[C@@H](C)Oc3ccc(NC(=O)c4ccccc4)cc3C(=O)N([C@H](C)CO)C[C@H]2C)cc1	-6	-2	x	x
CCOC(=O)C1=C(CP(=O)(c2ccccc2)c2ccccc2)NC(=O)NC1c1ccc(OC)cc1 (configuration not stated)	x	x	-10	84*
O=c1c2ccccc2nc2n1CCC2	11	x	-7	-4
C[C@@H]1CCCCO[C@H](CN(C)S(=O)(=O)c2ccccc2)[C@@H](C)CN([C@@H](C)CO)C(=O)c2cc(NC(=O)Nc3ccc(F)cc3)ccc2O1	0	2	x	x
COc1ccccc1/C=C/C(=O)NCCC1=CCCCC1	x	x	48	53*
N/C(=N\OC(=O)c1ccc2c(c1)OCO2)c1cccc(Br)c1	-7	-7	116*	17
COc1cc(C=O)ccc1OCc1ccccc1Br	x	x	42	23
SMILES	PGC1a acetyl inh	Cneo AK release	MITF TRPM1 HTS	Wnt act
CNC[C@H]1Oc2cc(C#CC3(O)CCCC3)ccc2S(=O)(=O)N([C@@H](C)CO)C[C@H]1C	-1	-2	x	x
N/C(=N\OC(=O)c1cccs1)c1cccc(Br)c1	0	2	70	44*
COc1ccc(C(=O)OCCc2cc3ccccc3c(=O)o2)cc1	x	2	60	-2
Cc1ccc(C(=O)N(CCN2CCCCC2)CC2CCCN(C3CCCC3)C2)s1 (configuration not stated)	-3	1	95*	15
CCCC#Cc1cnc2c(c1)C(=O)N([C@@H](C)CO)C[C@H](C)[C@@H](CN(C)C(=O)Nc1cccc(F)c1)O2	14	0	x	x
O=C(NCCc1ccc(F)cc1)Nc1ccc2c(c1)OCO2	x	x	20	48*
COc1ccc(S(=O)(=O)Nc2ccc3c(c2)C(=O)N([C@H](C)CO)C[C@H](C)[C@@H](CN(C)CC2CC2)O3)cc1	1	x	x	x
Cc1c(C(=O)NCc2ccccn2)oc2ccc(Br)cc12	5	-2	97*	12

Source: PubChem BioAssay
